ChEMBL document CHEMBL5352507, “Discovery of a Pan-Melanocortin Receptor Antagonist [Ac-DPhe(pI)-Arg-Nal(2')-Orn-NH2] at the MC1R, MC3R, MC4R, and MC5R that Mediates an Increased Feeding Response in Mice and a 40-Fold Selective MC1R Antagonist [Ac-DPhe(pI)-DArg-Nal(2')-Arg-NH2]” (J Med Chem, 2023)
Activity calls are given as the source filed them. No cut-off for these calls is given here. Bridge positions count the residues as written; N and C are the ends. Square brackets hold non-standard residues; d marks the D form. Peptide text beside a SMILES is read from it. dPhe(4-I) = N[C@H](Cc1ccc(I)cc1)C(=O)O; 2Nal = N[C@@H](Cc1ccc2ccccc2c1)C(=O)O; hArg = N=C(N)NCCCC[C@H](N)C(=O)O; Cit = NC(=O)NCCC[C@H](N)C(=O)O; Orn = NCCC[C@H](N)C(=O)O; Dab = NCC[C@H](N)C(=O)O; Dap = NC[C@H](N)C(=O)O

Legend:
[1] = molecular target: T1, Melanocortin receptor 5 (Mus musculus, UniProt P41149); assay: Binding affinity to mouse MC5R expressed in HEK293 cells coexpressing CRE/beta-galactosidase assessed as inhibition constant; format: cell-based
T1 sequence (P41149 whole entry): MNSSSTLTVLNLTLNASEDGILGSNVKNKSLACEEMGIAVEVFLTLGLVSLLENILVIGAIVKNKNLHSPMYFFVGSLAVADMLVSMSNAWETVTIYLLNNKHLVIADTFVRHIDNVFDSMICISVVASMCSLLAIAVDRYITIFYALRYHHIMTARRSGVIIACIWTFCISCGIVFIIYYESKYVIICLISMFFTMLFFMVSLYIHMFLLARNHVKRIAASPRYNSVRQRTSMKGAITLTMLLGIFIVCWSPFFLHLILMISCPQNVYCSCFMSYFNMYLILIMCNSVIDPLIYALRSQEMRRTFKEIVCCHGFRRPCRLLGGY

[2] = molecular target: Melanocyte-stimulating hormone receptor (Homo sapiens, UniProt Q01726); assay: Binding affinity to human MC1R
Sequence of Melanocyte-stimulating hormone receptor (Homo sapiens, UniProt Q01726) (Q01726 whole entry): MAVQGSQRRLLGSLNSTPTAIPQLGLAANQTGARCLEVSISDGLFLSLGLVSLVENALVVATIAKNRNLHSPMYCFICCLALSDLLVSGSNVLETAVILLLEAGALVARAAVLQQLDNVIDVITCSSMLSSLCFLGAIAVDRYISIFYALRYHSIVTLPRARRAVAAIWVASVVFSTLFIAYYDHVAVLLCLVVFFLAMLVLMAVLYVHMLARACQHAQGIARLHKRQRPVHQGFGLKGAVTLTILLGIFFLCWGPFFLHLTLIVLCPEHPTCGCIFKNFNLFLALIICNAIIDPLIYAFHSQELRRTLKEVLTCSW

[3] = molecular target: T2, Melanocortin receptor 4 (Mus musculus, UniProt P56450); assay: Agonist activity against mouse MC4R expressed in HEK293 cells assessed as increase in cAMP level incubated for 2 hrs by AlphaScreen assay; format: functional, cell-based
T2 sequence (P56450 whole entry): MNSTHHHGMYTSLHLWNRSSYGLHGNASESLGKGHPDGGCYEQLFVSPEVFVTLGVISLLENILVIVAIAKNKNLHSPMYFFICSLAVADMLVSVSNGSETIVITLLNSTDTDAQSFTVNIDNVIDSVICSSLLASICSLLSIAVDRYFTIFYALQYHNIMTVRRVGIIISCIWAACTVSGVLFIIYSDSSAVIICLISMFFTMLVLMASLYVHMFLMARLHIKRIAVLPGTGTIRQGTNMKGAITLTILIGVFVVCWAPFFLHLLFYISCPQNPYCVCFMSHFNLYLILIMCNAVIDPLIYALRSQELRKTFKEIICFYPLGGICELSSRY

[4] = molecular target: T3, Melanocyte-stimulating hormone receptor (Mus musculus, UniProt Q01727); assay: Agonist activity against mouse MC1R expressed in HEK293 cells assessed as increase in cAMP level incubated for 2 hrs by AlphaScreen assay; format: functional, cell-based
T3 sequence (Q01727 whole entry): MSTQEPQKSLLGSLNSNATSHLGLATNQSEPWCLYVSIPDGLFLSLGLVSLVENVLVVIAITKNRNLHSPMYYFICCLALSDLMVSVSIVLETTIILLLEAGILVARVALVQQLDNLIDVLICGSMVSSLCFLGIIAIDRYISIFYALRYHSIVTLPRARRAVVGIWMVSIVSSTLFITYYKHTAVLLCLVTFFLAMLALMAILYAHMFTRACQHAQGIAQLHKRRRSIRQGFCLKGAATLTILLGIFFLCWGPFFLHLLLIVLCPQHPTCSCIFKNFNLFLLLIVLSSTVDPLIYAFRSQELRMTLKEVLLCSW

[5] = molecular target: T1, Melanocortin receptor 5; assay: Agonist activity against mouse MC5R expressed in HEK293 cells assessed as increase in cAMP level incubated for 2 hrs by AlphaScreen assay; format: functional, cell-based
[6] = molecular target: T4, Melanocortin receptor 3 (Mus musculus, UniProt P33033); assay: Agonist activity against mouse MC3R expressed in HEK293 cells assessed as increase in cAMP level incubated for 2 hrs by AlphaScreen assay; format: functional, cell-based
T4 sequence (P33033 whole entry): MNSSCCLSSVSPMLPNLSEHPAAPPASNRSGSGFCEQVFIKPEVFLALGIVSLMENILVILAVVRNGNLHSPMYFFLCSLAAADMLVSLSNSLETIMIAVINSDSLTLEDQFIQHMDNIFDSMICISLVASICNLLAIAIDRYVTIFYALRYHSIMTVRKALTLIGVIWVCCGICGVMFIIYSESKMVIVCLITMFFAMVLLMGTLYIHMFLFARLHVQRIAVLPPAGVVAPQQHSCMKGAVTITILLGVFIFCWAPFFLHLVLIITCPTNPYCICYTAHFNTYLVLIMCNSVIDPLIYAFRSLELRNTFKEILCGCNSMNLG

[7] = molecular target: T2, Melanocortin receptor 4; assay: Binding affinity to mouse MC4R expressed in HEK293 cells assessed as inhibition constant by schild plot analysis; format: cell-based
[8] = molecular target: T4, Melanocortin receptor 3; assay: Binding affinity to mouse MC3R expressed in HEK293 cells assessed as inhibition constant by schild plot analysis; format: cell-based
[9] = molecular target: T3, Melanocyte-stimulating hormone receptor; assay: Partial agonist activity against mouse MC1R expressed in HEK293 cells assessed as increase in cAMP level incubated for 2 hrs by AlphaScreen assay; format: functional, cell-based
[10] = test system: Mus musculus; assay: In vivo antagonist activity MC4R in wild type C57BL/6J mouse assessed as increase in food intake at 15 nmol per mouse, IT administered directly into the spinal canal and measured for 2 to 6 hrs; format: functional, organism-based; settings: time 2-6 hrs
Summary of the method: (§1)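 Wild-type male and female mice (mixed 129/Sv×C57BL/6J, in-house colony) on a reversed 12-h light/dark cycle with chow ad libitum. Crossover design with 6–7 days between treatments. […] Cumulative food intake weighed at 0–72 h. n ≥ 8 per group; two-way ANOVA against vehicle.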

[11] = Toxicity in C57BL/6J mouse assessed as reduction in body weight at 10 to 15 nmol per mouse, IT measured for 24 to 48 hrs; settings: in vivo, other, dose lower 10 nmol, time lower 24 hrs, dose upper 15 nmol, time upper 48 hrs
Summary of the method: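 Wild-type male and female mice (129/Sv×C57BL/6J) in a crossover design, given 10 or 15 nmol intrathecally in 5 μL DMSO/water vehicle. Body weight recorded at 0, 24 and 48 h and compared with vehicle-treated controls.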

[12] = test system: Mus musculus; assay: In vivo antagonist activity MC4R in wild type C57BL/6J mouse assessed as increase in food intake at 10 to 15 nmol per mouse, IT administered directly into the spinal canal and measured for 24 hrs; format: functional, organism-based; settings: dose 10-15 nmol; summary of the method: as §1
[13] = test system: Mus musculus; assay: In vivo antagonist activity MC4R in wild type C57BL/6J mouse assessed as increase in food intake at 10 nmol per mouse, IT administered directly into the spinal canal and measured for 4 to 6 hrs; format: functional, organism-based; settings: time 4-6 hrs; summary of the method: as §1
[14] = molecular target: T1, Melanocortin receptor 5; assay: Binding affinity to mouse MC5R expressed in HEK293 cells assessed as inhibition constant by schild plot analysis; format: cell-based
[15] = molecular target: T3, Melanocyte-stimulating hormone receptor; assay: Binding affinity to mouse MC1R expressed in HEK293 cells assessed as inhibition constant by schild plot analysis; format: cell-based
[16] = molecular target: T3, Melanocyte-stimulating hormone receptor; assay: Binding affinity to mouse MC1R expressed in HEK293 cells coexpressing CRE/beta-galactosidase assessed as inhibition constant; format: cell-based

SMILES | EC50 [3] [µM] | EC50 [5] [µM] | EC50 [6] [µM] | other results
CCCC[C@H](NC(C)=O)C(=O)N[C@H]1CC(=O)NCCCC[C@@H](C(N)=O)NC(=O)[C@@H](Cc2ccc3ccccc3c2)NC(=O)[C@H](CCCNC(=N)N)NC(=O)[C@@H](Cc2ccc3ccccc3c2)NC(=O)[C@H](Cc2cn(C)cn2)NC1=O |  |  |  | Ki [1]: 63 nM
CC(C)[C@H](NC(=O)[C@@H]1CCC(=O)NCC(=O)N[C@@H](C2CCCC2)C(=O)N[C@H](Cc2ccc3ccccc3c2)C(=O)N[C@@H](CCCNC(=N)N)C(=O)N[C@@H](Cc2c[nH]c3ccccc23)C(=O)N1)C(=O)N[C@H](C(=O)NCC(N)=O)C(C)C |  |  |  | Ki [2]: 53 nM
CC(=O)N[C@H](Cc1ccc(I)cc1)C(=O)N[C@@H](Cc1c[nH]cn1)C(=O)N[C@@H](Cc1ccc2ccccc2c1)C(=O)N[C@@H](CCCNC(=N)N)C(N)=O (Ac-[dPhe(4-I)]H[2Nal]R-NH2) | > 100 | > 100 |  | Ki [7]: 100 nM
CC(=O)N[C@H](Cc1ccc(I)cc1)C(=O)N[C@@H](CCCNC(=N)N)C(=O)N[C@@H](Cc1ccc2ccccc2c1)C(=O)N[C@@H](CCCNC(N)=O)C(N)=O (Ac-[dPhe(4-I)]R[2Nal][Cit]-NH2) | > 100 | > 100 | > 100 | EC50 [4]: > 100 µM
CC(=O)N[C@H](Cc1ccc(I)cc1)C(=O)N[C@@H](CCCNC(=N)N)C(=O)N[C@@H](Cc1ccc2ccccc2c1)C(=O)N[C@@H](CN)C(N)=O (Ac-[dPhe(4-I)]R[2Nal][Dap]-NH2) | > 100 | > 100 | > 100 | 
CC(=O)N[C@H](Cc1ccc(I)cc1)C(=O)N[C@@H](CCCNC(=N)N)C(=O)N[C@@H](Cc1ccc2ccccc2c1)C(=O)N[C@@H](CCCN)C(N)=O (Ac-[dPhe(4-I)]R[2Nal][Orn]-NH2) |  |  |  | Activity [10]: Active; Activity [11]: Non-Toxic; Activity [12]: inactive; Activity [13]: Active
CC(=O)N[C@H](Cc1ccc(I)cc1)C(=O)N[C@@H](CCCNC(N)=O)C(=O)N[C@@H](Cc1ccc2ccccc2c1)C(=O)N[C@@H](CCCNC(=N)N)C(N)=O (Ac-[dPhe(4-I)][Cit][2Nal]R-NH2) | > 100 | > 100 |  | 
CC(=O)N[C@H](Cc1ccc(I)cc1)C(=O)N[C@@H](CN)C(=O)N[C@@H](Cc1ccc2ccccc2c1)C(=O)N[C@@H](CCCNC(=N)N)C(N)=O (Ac-[dPhe(4-I)][Dap][2Nal]R-NH2) | > 100 | > 100 | > 100 | EC50 [4]: > 100 µM; Ki [15]: 100 nM
C[C@@H]1NC(=O)[C@H](CC(N)=O)NC(=O)[C@H](Cc2ccccc2)NC(=O)[C@H](Cc2ccccc2)NC(=O)[C@H](CCCN=C(N)N)NC(=O)[C@@H](NC(=O)[C@@H](N)Cc2ccc(O)cc2)CCC(=O)NC[C@@H](C(=O)N[C@@H](Cc2ccc(O)cc2)C(N)=O)NC(=O)[C@H](Cc2ccccc2)NC1=O (H-YERFFNAF[Dap]Y-NH2; lactam 2-9) |  |  |  | Ki [16]: 1200 nM

Continued, in another order:

EC50 [3] [µM] | EC50 [5] [µM] | EC50 [6] [µM] | SMILES | other results
> 100 | > 100 | > 100 | CC(=O)N[C@H](Cc1ccc(I)cc1)C(=O)N[C@@H](CCC(=O)O)C(=O)N[C@@H](Cc1ccc2ccccc2c1)C(=O)N[C@@H](CCCNC(=N)N)C(N)=O (Ac-[dPhe(4-I)]E[2Nal]R-NH2) | EC50 [4]: > 100 µM
> 100 |  |  | CC(=O)N[C@H](Cc1ccc(I)cc1)C(=O)N[C@@H](CCCCN)C(=O)N[C@@H](Cc1ccc2ccccc2c1)C(=O)N[C@@H](CCCNC(=N)N)C(N)=O (Ac-[dPhe(4-I)]K[2Nal]R-NH2) | 
> 100 | > 100 |  | CC(=O)N[C@H](Cc1ccc(I)cc1)C(=O)N[C@@H](CCCNC(=N)N)C(=O)N[C@@H](Cc1ccc2ccccc2c1)C(=O)N[C@@H](Cc1c[nH]cn1)C(N)=O (Ac-[dPhe(4-I)]R[2Nal]H-NH2) | Ki [8]: 100 nM; EC50 [9]: 400 nM
> 100 | > 100 | > 100 | CC(=O)N[C@H](Cc1ccc(I)cc1)C(=O)N[C@@H](CCCNC(=N)N)C(=O)N[C@@H](Cc1ccc2ccccc2c1)C(=O)N[C@@H](CCN)C(N)=O (Ac-[dPhe(4-I)]R[2Nal][Dab]-NH2) | EC50 [9]: 1100 nM
> 100 | > 100 | > 100 | CC(=O)N[C@H](Cc1ccc(I)cc1)C(=O)N[C@@H](CCCNC(=N)N)C(=O)N[C@@H](Cc1ccc2ccccc2c1)C(=O)N[C@@H](CCCCNC(=N)N)C(N)=O (Ac-[dPhe(4-I)]R[2Nal][hArg]-NH2) | Ki [14]: 1000 nM
> 100 | > 100 | > 100 | CC(=O)N[C@H](Cc1ccc(I)cc1)C(=O)N[C@@H](CCCN)C(=O)N[C@@H](Cc1ccc2ccccc2c1)C(=O)N[C@@H](CCCNC(=N)N)C(N)=O (Ac-[dPhe(4-I)][Orn][2Nal]R-NH2) | Ki [7]: 100 nM
> 100 |  |  | CC(=O)N[C@H](Cc1ccc(I)cc1)C(=O)N[C@H](CCCCN)C(=O)N[C@@H](Cc1ccc2ccccc2c1)C(=O)N[C@@H](CCCNC(=N)N)C(N)=O (Ac-[dPhe(4-I)][dK][2Nal]R-NH2) | EC50 [4]: > 100 µM
